The species named for one test is Homo sapiens. Briefly: In vitro activity expressed as EC50 for inhibition of collagen induced platelet aggregation. The format is functional.
The target in the next test is T1, Thromboxane A2 receptor (Homo sapiens, UniProt P21731).
T1 sequence (P21731 whole entry): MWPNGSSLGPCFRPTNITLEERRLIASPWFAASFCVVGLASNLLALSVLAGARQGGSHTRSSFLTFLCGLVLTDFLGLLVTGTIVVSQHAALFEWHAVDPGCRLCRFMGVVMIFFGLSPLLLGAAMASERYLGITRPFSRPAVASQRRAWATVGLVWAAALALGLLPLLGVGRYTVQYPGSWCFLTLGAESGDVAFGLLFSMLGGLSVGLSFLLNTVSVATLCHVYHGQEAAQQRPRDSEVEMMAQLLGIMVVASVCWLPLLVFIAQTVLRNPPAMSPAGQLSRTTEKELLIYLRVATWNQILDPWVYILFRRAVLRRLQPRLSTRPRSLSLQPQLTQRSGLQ
Put plainly: In vitro activity on thromboxane A2 receptor antagonism in gel filtered human platelets. The format is functional. A digest of the protocol: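 Human gel-filtered platelets; competitive displacement of the high-affinity radioligand ³H-SQ 29,548 from the PGH2/TXA2 receptor; IC50 from displacement. Run at least in duplicate.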

In the next test the target is T2, Thromboxane-A synthase (Homo sapiens, UniProt P24557).
T2 sequence (P24557 whole entry): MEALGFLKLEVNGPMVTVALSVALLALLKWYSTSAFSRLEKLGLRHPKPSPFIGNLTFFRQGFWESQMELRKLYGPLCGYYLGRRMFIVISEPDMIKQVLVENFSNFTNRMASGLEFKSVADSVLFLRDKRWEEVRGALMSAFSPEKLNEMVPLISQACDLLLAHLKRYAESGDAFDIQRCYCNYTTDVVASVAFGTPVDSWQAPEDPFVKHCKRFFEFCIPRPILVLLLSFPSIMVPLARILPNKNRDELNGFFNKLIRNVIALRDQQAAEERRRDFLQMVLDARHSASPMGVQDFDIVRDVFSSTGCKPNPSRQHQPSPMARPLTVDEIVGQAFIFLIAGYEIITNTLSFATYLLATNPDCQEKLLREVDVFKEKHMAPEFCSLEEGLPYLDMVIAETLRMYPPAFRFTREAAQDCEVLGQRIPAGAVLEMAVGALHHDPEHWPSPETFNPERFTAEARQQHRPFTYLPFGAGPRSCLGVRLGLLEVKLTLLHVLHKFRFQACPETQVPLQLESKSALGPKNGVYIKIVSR
Put plainly: In vitro activity on thromboxane A2 synthase inhibition in gel filtered human platelets.

The term EC50 denotes the concentration needed to bring the measured effect to its halfway point. Broadly, the IC50 is the midpoint of a concentration-inhibition curve. Low readings indicate higher potency, high ones lower potency.

The compound `CC(C)(C)/N=C(\NC#N)Nc1cccc(/C(=C/CCCC(=O)O)c2cccnc2)c1` registered an EC50 in the test filed under Homo sapiens of 48 µM. On Thromboxane A2 receptor, the IC50 is 2.6 µM.

The compound `N#CN/C(=N/C12CC3CC(CC(C3)C1)C2)Nc1cccc(/C(=C\CCCC(=O)O)c2cccnc2)c1` returned an EC50 in the test filed under Homo sapiens of 0.5 µM. The results for the IC50 against Thromboxane A2 receptor and on Thromboxane-A synthase were 0.083 µM and 0.003 µM, respectively.

In turn, `O=C(O)CCC/C=C(/c1cccnc1)c1cccc(N/C(=N\C2CCCC2)NC(=O)c2ccccc2)c1` had an EC50 in the test listed under Homo sapiens of 16 µM. Further, the IC50 on Thromboxane A2 receptor stood at 0.11 µM; at Thromboxane-A synthase it was 0.004 µM.

Compound `O=C(O)CCC/C=C(/c1cccnc1)c1cccc(N/C(=C/[N+](=O)[O-])NC2CCCCC2)c1` registered an EC50 in the test listed under Homo sapiens of 15 µM. The IC50 was determined as 0.44 µM on Thromboxane A2 receptor and 0.31 µM at Thromboxane-A synthase.

As for `CC(C)(C)/N=C(\NC#N)Nc1cccc(/C(=N\OCCCCC(=O)O)c2cccnc2)c1`, in the test listed under Homo sapiens, the EC50 worked out at 5.2 µM. Besides, the IC50 at Thromboxane A2 receptor turned out to be 0.31 µM; against Thromboxane-A synthase, 0.005 µM.

The compound `N#CN/C(=N/C1CCCCC1)Nc1cccc(/C(=C\CCCC(=O)O)c2cccnc2)c1` displayed an EC50 in the test filed under Homo sapiens of 5.8 µM. The IC50 on Thromboxane A2 receptor stood at 0.047 µM; on Thromboxane-A synthase it was 0.003 µM.

On to `N#CN/C(N)=N\c1cccc(/C(=C\CCCC(=O)O)c2cccnc2)c1`, for which, in the test filed under Homo sapiens, a half-maximal response (EC50) required 1 µM. In addition, the IC50 on Thromboxane A2 receptor turned out to be 0.035 µM; at Thromboxane-A synthase, 0.43 µM.

On to `CC(C)(C)NC(Nc1cccc(/C(=C\CCCC(=O)O)c2cccnc2)c1)=C(C#N)C#N`, for which, in the test listed under Homo sapiens, the EC50 was determined as 0.12 µM. The IC50 on Thromboxane A2 receptor came to 0.003 µM.

In the test filed under Homo sapiens, `C/N=C(/NC#N)Nc1cccc(/C(=C\CCCC(=O)O)c2cccnc2)c1` displayed an EC50 of 0.46 µM. Besides, the IC50 against Thromboxane A2 receptor amounted to 0.016 µM; at Thromboxane-A synthase, 0.25 µM.

The compound `CC(C)(C)/N=C(/S)Nc1cccc(/C(=C\CCCC(=O)O)c2cccnc2)c1` showed an EC50 in the test listed under Homo sapiens of 2 µM. In addition, the IC50 stood at 0.038 µM against Thromboxane A2 receptor and 0.022 µM on Thromboxane-A synthase.

In the test listed under Homo sapiens, `N/C(=N/C1CCCC1)Nc1cccc(/C(=C\CCCC(=O)O)c2cccnc2)c1` yielded an EC50 of 21 µM. For the same compound, the IC50 on Thromboxane A2 receptor was determined as 1.7 µM; at Thromboxane-A synthase, 3.9 µM.

As to `CC(C)CC/N=C(/NC#N)Nc1cccc(/C(=C\CCCC(=O)O)c2cccnc2)c1`, in the test listed under Homo sapiens, the EC50 was found to be 0.69 µM.

In turn, `CC(C)C/N=C(/NC(N)=O)Nc1cccc(/C(=C\CCCC(=O)O)c2cccnc2)c1` came in with an EC50 in the test filed under Homo sapiens of 12 µM. The IC50 on Thromboxane A2 receptor worked out at 0.61 µM; against Thromboxane-A synthase, 0.2 µM.

In the test filed under Homo sapiens, `N#CN/C(=N/Cc1cccnc1)Nc1cccc(/C(=C\CCCC(=O)O)c2cccnc2)c1` returned an EC50 of 6.9 µM. In addition, the results for the IC50 on Thromboxane A2 receptor and at Thromboxane-A synthase were 0.13 µM and 0.32 µM, respectively.

On to `CC(C)(C)/N=C(\Nc1cccc(/C(=C\CCCC(=O)O)c2cccnc2)c1)NS(=O)(=O)c1ccccc1`, for which the EC50 in the test filed under Homo sapiens was found to be 3.3 µM. The IC50 against Thromboxane-A synthase was determined as 0.003 µM.

As to `CC(C)(C)/N=C(\Nc1cccc(/C(=C\CCCC(=O)O)c2cccnc2)c1)NS(C)(=O)=O`, a half-maximal effect in the test listed under Homo sapiens (EC50) was put at 6.1 µM. Also, the IC50 against Thromboxane A2 receptor turned out to be 0.33 µM; at Thromboxane-A synthase, 0.025 µM.

As for `CC(C)(C)/N=C(\NC#N)Nc1cccc(/C(=C\CCC(=O)O)c2cccnc2)c1`, the response in the test filed under Homo sapiens was half-maximal at 13 µM (EC50). The IC50 against Thromboxane A2 receptor came out at 0.081 µM; against Thromboxane-A synthase, 0.4 µM.

Compound `CC(C)(C)N/C(=N\C#N)Nc1cccc(/C(=C\CCCC(=O)O)c2cccnc2)c1` [TERBOGREL] returned an EC50 in the test listed under Homo sapiens of 0.31 µM.

`CC(C)(C)NC(=O)Nc1cccc(/C(=C\CCCC(=O)O)c2cccnc2)c1` had an EC50 in the test filed under Homo sapiens of 9 µM. The figures for the IC50 at Thromboxane A2 receptor and against Thromboxane-A synthase were 1.3 µM and 0.04 µM, respectively.

`CC(C)(C)Nc1c(Nc2cccc(/C(=C\CCCC(=O)O)c3cccnc3)c2)c(=O)c1=O` returned an EC50 in the test filed under Homo sapiens of 59 µM. Further, the IC50 on Thromboxane A2 receptor amounted to 0.83 µM; against Thromboxane-A synthase, 0.23 µM.

In turn, `N#CN/C(=N/Cc1ccccc1)Nc1cccc(/C(=C\CCCC(=O)O)c2cccnc2)c1` came in with an EC50 in the test listed under Homo sapiens of 1.6 µM. For the same compound, the IC50 on Thromboxane A2 receptor is 0.032 µM; against Thromboxane-A synthase, 0.011 µM.

`CC(C)(C)/N=C(\NC#N)Nc1cccc(/C(=C\CCCCC(=O)O)c2cccnc2)c1` registered an EC50 in the test filed under Homo sapiens of 3.7 µM. Moreover, the IC50 is 0.33 µM against Thromboxane A2 receptor and 0.006 µM on Thromboxane-A synthase.

Regarding `CC(C)(C)/N=C(\NC#N)Nc1cccc(/C(=N/OCCCCC(=O)O)c2cccnc2)c1`, in the test filed under Homo sapiens, the response was half-maximal at 17 µM (EC50). Further, the IC50 at Thromboxane A2 receptor was determined as 0.51 µM; at Thromboxane-A synthase, 0.23 µM.

In the test filed under Homo sapiens, `CN(C)/C(=N/c1cccc(/C(=C\CCCC(=O)O)c2cccnc2)c1)NC#N` had an EC50 of 1 µM. Also, the IC50 against Thromboxane A2 receptor was determined as 0.12 µM; at Thromboxane-A synthase, 0.026 µM.

In the test filed under Homo sapiens, `CC(C)(C)/N=C(\NC#N)Nc1cccc(/C(=C\CCCCCC(=O)O)c2cccnc2)c1` displayed an EC50 of 1.7 µM. The IC50 was 0.077 µM against Thromboxane A2 receptor and 0.005 µM against Thromboxane-A synthase.

In turn, `N#CN/C(=N/C1CCCC1)Nc1cccc(/C(=C\CCCC(=O)O)c2cccnc2)c1` displayed a 50% effective concentration (EC50) in the test filed under Homo sapiens of 0.5 µM.

Compound `CC(C)C/N=C(/NC#N)Nc1cccc(/C(=C\CCCC(=O)O)c2cccnc2)c1` had an EC50 in the test filed under Homo sapiens of 0.35 µM. Further, at Thromboxane-A synthase, half-maximal inhibition (IC50) was put at 0.025 µM.

For `CN(C)CC/N=C(/NC#N)Nc1cccc(/C(=C\CCCC(=O)O)c2cccnc2)c1`, in the test filed under Homo sapiens, the response was half-maximal at 6.8 µM (EC50). Moreover, the IC50 came out at 1 µM on Thromboxane A2 receptor and 2.9 µM at Thromboxane-A synthase.

Consider `N#CN/C(=N/C1CC1)Nc1ccc(/C(=C\CCCC(=O)O)c2cccnc2)cc1`, for which the response in the test listed under Homo sapiens was half-maximal at 42 µM (EC50). In addition, the IC50 against Thromboxane A2 receptor was found to be 21 µM; on Thromboxane-A synthase, 3.9 µM.

On to `CC(C)C/N=C(\Nc1cccc(/C(=C\CCCC(=O)O)c2cccnc2)c1)Nc1nn[nH]n1`, for which, in the test listed under Homo sapiens, the EC50 is 22 µM. For the same compound, the values for the IC50 against Thromboxane A2 receptor and on Thromboxane-A synthase were 0.3 µM and 0.93 µM, respectively.

As for `N#CN/C(=N/C1CCCCC1)Nc1ccc(/C(=C\CCCC(=O)O)c2cccnc2)cc1`, the EC50 in the test filed under Homo sapiens stood at 31 µM.

For the origin of these results see ChEMBL document CHEMBL1132624, “Guanidine derivatives as combined thromboxane A2 receptor antagonists and synthase inhibitors” (J Med Chem, 1999).
